Test results: ChEMBL document CHEMBL1921735, “Antibacterial optimization of 4-aminothiazolyl analogues of the natural product GE2270 A: identification of the cycloalkylcarboxylic acids” (J Med Chem, 2011)
Values after ≈ are worked out from the molar mass of the structure shown. Active and inactive are the calls of the source.

Key:
Staphylococcus aureus [1] = test: Antibacterial activity against methicillin-resistant Staphylococcus aureus isolate A4.018 by CLSI M07-A8 method; assay type: functional
Streptococcus pyogenes = test: Antibacterial activity against Streptococcus pyogenes ATCC BAA-595 by CLSI M07-A8 method; assay type: functional
How it was run: (§1)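 Broth microdilution MIC run per CLSI M07-A8 (2009).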

Escherichia coli = test: Antibacterial activity against Escherichia coli S30 assessed as inhibition of protein synthesis after 2 hrs by luminescence analysis; conditions: S30, 2 h
Enterococcus faecium = test: Antibacterial activity against Enterococcus faecium 7130724 by CLSI M07-A8 method; assay type: functional; how it was run: as §1
Streptococcus pneumoniae = test: Antibacterial activity against Streptococcus pneumoniae by CLSI M07-A8 method; assay type: functional, organism-based; how it was run: as §1
Enterococcus faecalis = test: Antibacterial activity against Enterococcus faecalis ATCC 29212 by CLSI M07-A8 method; assay type: functional; how it was run: as §1
Staphylococcus aureus [2] = test: Antibacterial activity against Staphylococcus aureus ATCC 01001 infected in thigh of CD1 mouse assessed as prevention of colony formation at 32 mg/kg, ip administered 2 hrs post infection measured after 24 hrs; assay type: functional, organism-based; parameters: dose 32 mg/kg
How it was run: (§2)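 Female CD1 mice (21−25 g), made neutropenic with cyclophosphamide ip at 150 mg/kg (day −4) and 100 mg/kg (day −1). Left thigh infected im with 0.05 mL S. aureus ATCC 01001 (7.5 × 10^5 cfu/thigh), grown 16 h at 36 °C in cation-supplemented Mueller Hinton. Treatment given 2 h post-infection, four mice per group. At 12 or 24 h thighs were excised, homogenized in 0.9% NaCl, serially diluted and plated on blood agar for cfu.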

Staphylococcus aureus [3] = test: Antibacterial activity against Staphylococcus aureus ATCC 01001 infected in thigh of CD1 mouse assessed as prevention of colony formation at 32 mg/kg, ip administered 2 hrs post infection measured after 12 hrs; assay type: functional, organism-based; parameters: dose 32 mg/kg; how it was run: as §2

Row | SMILES | MIC (Staphylococcus aureus [1]) | MIC (Streptococcus pyogenes) | IC50 (Escherichia coli) | MIC (Enterococcus faecium) | Activity (Streptococcus pneumoniae) | MIC (Enterococcus faecalis) | Activity (Staphylococcus aureus [2]) | Activity (Staphylococcus aureus [3])
1 | CNC(=O)C[C@@H]1NC(=O)c2csc(n2)-c2ccc(-c3nc(NC(=O)C(F)(F)F)cs3)nc2-c2csc(n2)-c2csc(n2)[C@H]([C@@H](O)c2ccccc2)NC(=O)CNC(=O)c2nc(sc2COC)[C@H](C(C)C)NC(=O)c2nc1sc2C | > 32 µg/mL | > 32 µg/mL | > 32 µM | 1 µg/mL (≈ 0.839 µM) | Active | 1 µg/mL (≈ 0.839 µM) |  | 
2 | CNC(=O)C[C@@H]1NC(=O)c2csc(n2)-c2ccc(-c3nc(NC(=O)CCCCP(=O)(O)O)cs3)nc2-c2csc(n2)-c2csc(n2)[C@H]([C@@H](O)c2ccccc2)NC(=O)CNC(=O)c2nc(sc2COC)[C@H](C(C)C)NC(=O)c2nc1sc2C | > 32 µg/mL | > 32 µg/mL | 1.5 µM | > 32 µg/mL | Active | > 32 µg/mL |  | 
3 | CCCCCCCCCC(=O)N[C@@H](Cc1c[nH]c2ccccc12)C(=O)N[C@H](CC(N)=O)C(=O)N[C@@H](CC(=O)O)C(=O)N[C@@H]1C(=O)NCC(=O)N[C@@H](CCCN)C(=O)N[C@@H](CC(=O)O)C(=O)N[C@H](C)C(=O)N[C@@H](CC(=O)O)C(=O)NCC(=O)N[C@H](CO)C(=O)N[C@@H]([C@H](C)CC(=O)O)C(=O)N[C@@H](CC(=O)c2ccccc2N)C(=O)O[C@@H]1C |  |  |  |  |  |  | Active | Active
4 | CNC(=O)C[C@@H]1NC(=O)c2csc(n2)-c2ccc(-c3nc(NC(=O)OCCOCCOCCOC)cs3)nc2-c2csc(n2)-c2csc(n2)[C@H]([C@@H](O)c2ccccc2)NC(=O)CNC(=O)c2nc(sc2COC)[C@H](C(C)C)NC(=O)c2nc1sc2C | 4 µg/mL (≈ 3.11 µM) | > 32 µg/mL | 10.8 µM | 0.5 µg/mL (≈ 0.389 µM) | Active | 0.5 µg/mL (≈ 0.389 µM) |  | 
5 | CNC(=O)C[C@@H]1NC(=O)c2csc(n2)-c2ccc(-c3nc(NC(=O)CCCN(C)C)cs3)nc2-c2csc(n2)-c2csc(n2)[C@H]([C@@H](O)c2ccccc2)NC(=O)CNC(=O)c2nc(sc2COC)[C@H](C(C)C)NC(=O)c2nc1sc2C | 1 µg/mL (≈ 0.827 µM) | 4 µg/mL (≈ 3.31 µM) | 2.6 µM | 1 µg/mL (≈ 0.827 µM) | Active | 0.5 µg/mL (≈ 0.413 µM) |  | 
6 | CNC(=O)C[C@@H]1NC(=O)c2csc(n2)-c2ccc(-c3nc(NC(=O)CCCO)cs3)nc2-c2csc(n2)-c2csc(n2)[C@H]([C@@H](O)c2ccccc2)NC(=O)CNC(=O)c2nc(sc2COC)[C@H](C(C)C)NC(=O)c2nc1sc2C | 1 µg/mL (≈ 0.846 µM) | > 32 µg/mL | > 16 µM | 0.5 µg/mL (≈ 0.423 µM) | Active | 0.5 µg/mL (≈ 0.423 µM) |  | 
7 | CNC(=O)C[C@@H]1NC(=O)c2csc(n2)-c2ccc(-c3nc(NC(=O)CCCCC(=O)OC)cs3)nc2-c2csc(n2)-c2csc(n2)[C@H]([C@@H](O)c2ccccc2)NC(=O)CNC(=O)c2nc(sc2COC)[C@H](C(C)C)NC(=O)c2nc1sc2C | > 32 µg/mL | > 32 µg/mL | > 32 µM | 2 µg/mL (≈ 1.61 µM) | Active | 4 µg/mL (≈ 3.23 µM) |  | 
